Values after ≈ are worked out from the molar mass of the structure shown. Active and inactive are the calls of the source. The rule behind the calls is not given here.

The values that follow come from ChEMBL document CHEMBL4837227, “Discovery and development of 2-aminobenzimidazoles as potent antimalarials” (Eur J Med Chem, 2021).

The nature of data set [1]: (§1) Binding affinity to Plasmodium falciparum 3D7 AMA1 (104 to 438 residues) expressed in Escherichia coli BL21(DE3) by surface plasmon resonance assay.
In data set [2] the test system is Plasmodium falciparum. Kind of data set: Antimalarial activity against Plasmodium falciparum 3D7 assessed as reduction in parasite growth measured after 72 hrs by Monash assay based fluorescence analysis. It counts as functional, organism-based. To be noted: 3D7, 72 h. Summed up:
(§2)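 Asynchronous P. falciparum cultures were grown continuously in complete RPMI with 25 mM HEPES, 0.5% Albumax II, 0.37 mM hypoxanthine and 2.0 g/l bicarbonate. They were exposed to serially diluted compound for 72 h. Controls were DMSO (0.01%) and a reference positive control. Fluorescence was read after 2 h in the dark at room temperature. IC50 is mean SEM from technical duplicate or triplicate, at least three biological replicates.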

Data set [3] relates to Plasmodium falciparum. Kind of data set: Antimalarial activity against synchronous ring stage of Plasmodium falciparum 3D7 assessed as parasite growth inhibition incubated for 72 hrs by Griffith assay based fluorescence analysis. The data set is classed as functional, organism-based. To be noted: 3D7, 72 h. The essentials:
(§3)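 22-point dose-response, 3 per log, final 40 µM top, 0.4% DMSO. 72 h at 37 °C under 90% N2/5% CO2/5% O2. DAPI stain, confocal imaging. IC50 from 4-parameter fit normalised to in-plate puromycin and DMSO controls.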

Data set [4] concerns Plasmodium falciparum. Nature of the data set: Antimalarial activity against synchronous ring stage of Plasmodium falciparum Dd2 assessed as parasite growth inhibition incubated for 72 hrs by Griffith assay based fluorescence analysis. The data set is classed as functional, organism-based. To be noted: Dd2, 72 h. Summed up: as §3
A short description of data set [5]: Selectivity index, ratio of IC50 for antimalarial activity against Plasmodium falciparum Dd2 to IC50 of antimalarial activity against Plasmodium falciparum 3D7. The data set is classed as functional.
For data set [6], the system named is Plasmodium falciparum. Nature of the data set: Antimalarial activity against artemisinin-resistant Plasmodium falciparum Cam3.II^C580Y expressing K13 mutant assessed as reduction in parasite growth measured after 72 hrs by Monash assay based fluorescence analysis. The data set is classed as functional, organism-based. The essentials:
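Asynchronous culture, 72 h compound exposure. Compounds prepared at […] (twice the top concentration) in complete RPMI (25 mM HEPES, 0.5% Albumax II, 0.37 mM hypoxanthine, sodium bicarbonate), then serially diluted. Fluorescence read after 2 h room-temperature dark incubation. Negative control 0.01% DMSO. IC50 as mean SEM, n ≥ 3 biological replicates, each in technical duplicate or triplicate.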

Data set [7] has as its system Plasmodium falciparum. Kind of data set: Antimalarial activity against artemisinin-sensitive Plasmodium falciparum Cam3.II^rev expressing wild type K13 assessed as reduction in parasite growth measured after 72 hrs by Monash assay based fluorescence analysis. The data set is classed as functional, organism-based. The essentials: as §2
Data set [8] relates to Plasmodium falciparum. Nature of the data set: Antiplasmodial activity against PfATP4 inhibitor SJ557733-resistant Plasmodium falciparum Dd2 assessed as reduction in parasite growth incubated for 72 hrs by Griffith assay based fluorescence analysis. The data set is classed as functional, organism-based. To be noted: Dd2, 72 h. Summed up: as §3
For data set [9], the system named is Plasmodium falciparum. Nature of the data set: Selectivity index, ratio of IC50 for antimalarial activity against PfATP4 inhibitor SJ557733-resistant Plasmodium falciparum Dd2 to IC50 of antimalarial activity against Plasmodium falciparum Dd2. It counts as functional.
Data set [10] in a line: Selectivity index, ratio of IC50 for cytotoxicity against human HEK293 cells to antiplasmodial activity against Plasmodium falciparum 3D7. It counts as toxicity, cell-based. The conditions noted are these: read-out: Ratio IC50.
Data set [11] in a line: Kinetic solubility of the compound at pH 2 measured after 30 mins by nephelometry. The data set is classed as physicochemical. The conditions noted are these: buffer, read-out: Kinetic_solubility. Summed up:
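Compound in DMSO was spiked into 0.01 M HCl (pH ~2.0) at a final DMSO of 1%. After 30 min, nephelometry gave a solubility range.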

Data set [12] in a line: Metabolic stability in mouse liver microsomes assessed as half-life at 1 uM measured for 60 mins in presence of NADPH regenerating system by LC-MS analysis. The data set is classed as ADME, Microsome. The essentials: (§4)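 Compound was incubated at 37 °C with liver microsomes at 0.4 mg/mL protein. The reaction was started with an NADPH-regenerating system and quenched at time points over 60 min with acetonitrile containing diazepam as internal standard. No-NADPH controls were quenched at 2, 30 and 60 min.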
In general terms: Microsomes from liver hold many membrane-bound enzymes, among them those of drug oxidation.

Data set [13] can be described thus: Metabolic stability in human liver microsomes assessed as half-life at 1 uM measured for 60 mins in presence of NADPH regenerating system by LC-MS analysis. It counts as ADME, Microsome. The essentials:
as §4

Data set [14] is described as follows: Metabolic stability in mouse liver microsomes assessed as intrinsic clearance at 1 uM measured per mg protein for 60 mins in presence of NADPH regenerating system by LC-MS analysis. It counts as ADME, Microsome. The conditions noted are these: read-out: CLH. The essentials: as §4
A short description of data set [15]: Metabolic stability in human liver microsomes assessed as intrinsic clearance at 1 uM measured per mg protein after 60 mins in presence of NADPH regenerating system by LC-MS analysis. It counts as ADME, Microsome. The conditions noted are these: read-out: CLH. The essentials:
as §4

Data set [16] can be described thus: Kinetic solubility of the compound at pH 6.5 measured after 30 mins by nephelometry. The conditions noted are these: buffer, read-out: Kinetic_solubility.
The test system of data set [17] is HEK293. Kind of data set: Cytotoxicity against human HEK293 cells assessed as reduction in cell viability at 50 uM measured after 24 hrs by MTT assay. The conditions noted are these: hek293, 24 h. (Tetrazolium assays rely on reduction of a dye to a coloured formazan, in cell work by metabolically active cells.)
In data set [18] the test system is Plasmodium falciparum 3D7. The description is as §1.

In data set [1], `Nc1cc(N)cc(-c2nc3ccccc3[nH]2)c1` displayed a dissociation constant Kd of 100000 nM.
Same read-out and setting: next, `Nc1cccc(-c2nc3ccccc3[nH]2)c1`: 500000 nM.
Consider `Cc1ccc(-n2c(N)nc3ccccc32)c(O)c1`, for which the IC50 in [2] was found to be 42 nM; in data set [3], 13.5 nM; in data set [4], 31.7 nM; in [6], 81 nM; in data set [7], 140 nM; in data set [8], 17.5 nM. For the same compound, the results for the Ratio IC50 in data set [5] and in data set [9] were 2.3 and 0.5, respectively. The selectivity ratio in data set [10] is > 1000. Also, the figures for the solubility kinetic at 0.5 h in data set [11] and in [16] were > 100 µg/mL and 25 µg/mL (≈ 104 µM), respectively. Further, the values for the half-life at 1 µM in data set [12] and in data set [13] were 0.3 h and 2.7 h, respectively. The microsomal CLint at 1 µM is 97 µL/min/mg in [14] and 11 µL/min/mg in [15]. In addition, the Activity result in data set [17] is recorded as “Non-Toxic”.
`Nc1nc2ccccc2n1-c1ccccc1O`: the IC50 in data set [2] turned out to be 77 nM; in data set [3], 22.2 nM; in data set [4] it was 97.3 nM; in data set [6], 264 nM; in [7], 350 nM; in data set [8] it was 46 nM. The Ratio IC50 in [5] was found to be 4.4; in [9] it was 0.5. For the same compound, the selectivity ratio in [10] is > 1000. Further, the solubility kinetic at 0.5 h in data set [11] and in [16] was > 100 µg/mL in each case. Further, the half-life at 1 µM was 1.3 h in [12] and > 4.25 h in [13]. Besides, the microsomal CLint at 1 µM is 22 µL/min/mg in data set [14] and < 7 µL/min/mg in [15]. In data set [18], the outcome was inactive. Moreover, the Activity result in data set [17] is recorded as “Non-Toxic”.
In data set [1], `Oc1cccc(-c2nc3ccccc3[nH]2)c1` had a Kd of 800000 nM.

The term Kd denotes the constant that tells how readily two partners part at equilibrium. For orientation: IC50 means the concentration needed to halve the response being measured. As usually defined, the half-life is the time in which the quantity being followed falls by half.
